{"source": "ChEMBL document CHEMBL1149849", "about": "“Capnellenes from the Formosan soft coral Capnella imbricata” (2008)", "key": {"RAW264.7 [1]": {"tested_on": "RAW264.7", "experiment": "Antiinflammatory activity against LPS-stimulated mouse RAW264.7 cells assessed as reduction of COX2 level at 10 uM after 16 hrs by DC protein assay", "type": "functional", "outline": "(§1)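 RAW264.7 cells activated with E. coli LPS (0.01 µg/mL) for 16 h with or without test compound. Cells washed in ice-cold PBS, lysed, and centrifuged at 20000g, 30 min, 4 °C. Supernatant protein measured by DC assay (Lowry-modified); equal protein loaded for SDS-PAGE, transferred to PVDF, blocked, and probed 180 min with anti-iNOS or anti-COX-2 (1:1000). Levels reported relative to LPS-only control.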"}, "RAW264.7 [2]": {"tested_on": "RAW264.7", "experiment": "Antiinflammatory activity against LPS-stimulated mouse RAW264.7 cells assessed as reduction of iNOS level at 10 uM after 16 hrs by DC protein assay", "type": "functional", "outline": "as §1"}}, "note": "Active and inactive are the calls of the source. The rule behind the calls is not given here.", "data": [{"smiles": "C=C1[C@H]2[C@@H](C[C@@H]1O)C[C@]1(C)CC[C@](C)(CO)[C@H]21", "values": [{"measurement": "Activity", "setting": "RAW264.7 [1]", "value": "inactive"}, {"measurement": "Activity", "setting": "RAW264.7 [2]", "value": "inactive"}]}, {"smiles": "C=C1[C@@H](O)C[C@H]2C[C@]3(CO)CCC(C)(C)[C@@H]3[C@@]12O", "values": [{"measurement": "Activity", "setting": "RAW264.7 [1]", "value": "inactive"}, {"measurement": "Activity", "setting": "RAW264.7 [2]", "value": "inactive"}]}, {"smiles": "C=C1[C@@H](O)C[C@H]2C[C@]3(C)CCC(C)(C)[C@@H]3[C@@]12O", "values": [{"measurement": "Activity", "setting": "RAW264.7 [1]", "value": 24.8}, {"measurement": "Activity", "setting": "RAW264.7 [2]", "value": 1.2}]}, {"smiles": "C=C1[C@H]2[C@@H](C[C@@H]1O)C[C@]1(C)CCC(C)(C)[C@H]21", "values": [{"measurement": "Activity", "setting": "RAW264.7 [1]", "value": "inactive"}, {"measurement": "Activity", "setting": "RAW264.7 [2]", "value": "inactive"}]}, {"smiles": "C=C1[C@H]2[C@@H](C[C@@H]1OC(C)=O)C[C@]1(C)CCC(C)(C)[C@H]21", "values": [{"measurement": "Activity", "setting": "RAW264.7 [1]", "value": "inactive"}, {"measurement": "Activity", "setting": "RAW264.7 [2]", "value": "inactive"}]}, {"smiles": "C=C1[C@@H](OC(C)=O)C[C@H]2C[C@]3(C)CCC(C)(C)[C@@H]3[C@@]12OC(C)=O", "values": [{"measurement": "Activity", "setting": "RAW264.7 [1]", "value": "inactive"}, {"measurement": "Activity", "setting": "RAW264.7 [2]", "value": "inactive"}]}, {"smiles": "CC1(C)CC[C@@]2(C)C[C@@H]3CC(=O)C(CO)=C3[C@@H]12", "values": [{"measurement": "Activity", "setting": "RAW264.7 [1]", "value": "inactive"}, {"measurement": "Activity", "setting": "RAW264.7 [2]", "value": "inactive"}]}, {"smiles": "C=C1[C@@H](OC(C)=O)C[C@H]2C[C@]3(C)CCC(C)(C)[C@@H]3[C@@]12O", "values": [{"measurement": "Activity", "setting": "RAW264.7 [1]", "value": 62.9}, {"measurement": "Activity", "setting": "RAW264.7 [2]", "value": 54.4}]}, {"smiles": "C=C1C(=O)C[C@H]2C[C@]3(C)CCC(C)(C)[C@@H]3[C@@]12O", "values": [{"measurement": "Activity", "setting": "RAW264.7 [1]", "value": "inactive"}, {"measurement": "Activity", "setting": "RAW264.7 [2]", "value": 34.8}]}]}
